Test results reported in ChEMBL document CHEMBL1128714, “Synthesis and anti-HIV activity of 1,1'-dideoxygossypol and related compounds” (J Med Chem, 1995).
pEC50: −log10 of the molar value.

What was measured:
HeLa [1] = assay: Highest concentration at which no visible changes in cell morphology or monolayer adhesion was detected.; assay type: functional, Homo sapiens
HeLa [2] = assay: Compound was evaluated for the anti HIV activity in HT46c (HeLaT4+) cells as host cells for H9/HIV-IIIB strain of the HIV-1 virus; anti HIV activity masked by cytotoxicity; assay type: functional, cell-based, Homo sapiens
HeLa [3] = assay: Compound was evaluated for the anti HIV activity in HT46c (HeLaT4+) cells as host cells for H9/HIV-IIIB strain of the HIV-1 virus; assay type: functional, cell-based; conditions: Homo sapiens
Summary of the method: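 HT46c (HeLaT4+) cells were plated at 5×10^4 cells/well in RPMI 1640 with 10% FBS and attached overnight. They were infected with HIV-1 H9/HIV-IIIB at an input giving 100–200 foci/well in positive controls by day 3. Compound was tested at 0.01, 0.1, 1.0, 5.0 and 20 μM for 3 days at 37 °C, 5% CO2. Foci were counted by focal immunoassay on methanol-fixed monolayers, and EC50 was derived.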

Structure (SMILES)	TC (HeLa [1]) [µM]	EC50 (HeLa [2])	pEC50 (HeLa [3])
Cc1ccc2c(C(=O)O)c(O)c(O)c(C(C)C)c2c1	>20	–	–
Cc1cc2c(C(C)C)c(O)c(O)c(C=O)c2cc1-c1cc2c(C=O)c(O)c(O)c(C(C)C)c2cc1C	>1	anti HIV activity masked by cytotoxicity	–
Cc1ccc2c(C=O)c(O)c(O)c(C(C)C)c2c1	>1	–	4.70
Cc1cc2c(C(C)C)c(O)c(O)c(C(=O)O)c2cc1-c1cc2c(C(=O)O)c(O)c(O)c(C(C)C)c2cc1C	>5	–	6.15
